From ChEMBL document CHEMBL1914423, “New imidazo[2,1-b]thiazole derivatives: synthesis, in vitro anticancer evaluation, and in silico studies” (Eur J Med Chem, 2011)

Assays:
[1] = Antiproliferative activity against human A375P cells after 48 hrs by MTT assay; assay type: functional, cell-based
Method in brief: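 A375P cells in DMEM with 10% FBS at 37 °C, 5% CO2. Seeded at 5×10³ cells/well, held 24 h, then treated with 12-point 3-fold serial dilutions for 48 h. Viability by MTT reduction. IC50 values are means of triplicate experiments.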

HL-60(TB) = test: Anticancer activity against human HL-60(TB) cells assessed as cell growth at 10^-5 M after 48 hrs by SRB assay; assay type: functional; conditions: HL-60, 48 h, read-out: Activity
Method in brief: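 NCI-60 single-dose screen. Cells in RPMI 1640 with 5% FBS and 2 mM L-glutamine were plated at 5000–40,000 cells/well and preincubated 24 h at 37 °C before one compound concentration. Time-zero plates were TCA-fixed at drug addition. For suspension cells, settled cells were fixed with cold TCA, then SRB-stained and read at 515 nm. Percent growth was calculated from time-zero, control and treated absorbances.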

SR = test: Anticancer activity against human SR cells assessed as cell growth at 10^-5 M after 48 hrs by SRB assay; assay type: functional; conditions: read-out: Activity
Method in brief: (§1)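 NCI-60 single-dose screen: cells in RPMI 1640 with 5% FBS and 2 mM L-glutamine, plated at 5000–40,000 cells/well by doubling time, and preincubated 24 h at 37 °C. Compound given at one concentration from DMSO stock. Cells TCA-fixed and SRB-stained, absorbance at 515 nm. Percent growth relative to time-zero and untreated controls; inhibition % = 100 − growth %.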

A549 = test: Anticancer activity against human A549 cells assessed as cell growth at 10^-5 M after 48 hrs by SRB assay; assay type: functional; conditions: A549, 48 h, read-out: Activity
Method in brief: (§2)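 NCI-60 single-dose screen at one concentration. Cells grown in RPMI 1640 with 5% FBS and 2 mM L-glutamine, plated at 5000–40,000 cells/well, and pre-incubated 24 h at 37 °C in 5% CO2 before DMSO-dissolved drug was added. Cells fixed with TCA, SRB-stained, absorbance read at 515 nm. Percent growth calculated against time-zero and untreated control plates.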

EKVX = test: Anticancer activity against human EKVX cells assessed as cell growth at 10^-5 M after 48 hrs by SRB assay; assay type: functional; conditions: read-out: Activity; method in brief: as §2
HOP-62 = test: Anticancer activity against human HOP62 cells assessed as cell growth at 10^-5 M after 48 hrs by SRB assay; assay type: functional; conditions: HOP-62, 48 h, read-out: Activity; method in brief: as §2
COLO 205 = test: Anticancer activity against human COLO205 cells assessed as cell growth at 10^-5 M after 48 hrs by SRB assay; assay type: functional; conditions: COLO 205, 48 h, read-out: Activity; method in brief: as §2
HCC 2998 = test: Anticancer activity against human HCC2998 cells assessed as cell growth at 10^-5 M after 48 hrs by SRB assay; assay type: functional; conditions: HCC 2998, 48 h, read-out: Activity; method in brief: as §2
HT-29 = test: Anticancer activity against human HT-29 cells assessed as cell growth at 10^-5 M after 48 hrs by SRB assay; assay type: functional; conditions: HT-29, 48 h, read-out: Activity; method in brief: as §2
SW-620 = test: Anticancer activity against human SW620 cells assessed as cell growth at 10^-5 M after 48 hrs by SRB assay; assay type: functional; conditions: SW-620, 48 h, read-out: Activity; method in brief: as §1
SF-268 = test: Anticancer activity against human SF268 cells assessed as cell growth at 10^-5 M after 48 hrs by SRB assay; assay type: functional; conditions: SF-268, 48 h, read-out: Activity
SF-539 = test: Anticancer activity against human SF539 cells assessed as cell growth at 10^-5 M after 48 hrs by SRB assay; assay type: functional; conditions: SF-539, 48 h, read-out: Activity
SNB-19 = test: Anticancer activity against human SNB19 cells assessed as cell growth at 10^-5 M after 48 hrs by SRB assay; assay type: functional; conditions: SNB-19, 48 h, read-out: Activity
SNB-75 = test: Anticancer activity against human SNB75 cells assessed as cell growth at 10^-5 M after 48 hrs by SRB assay; assay type: functional; conditions: SNB-75, 48 h, read-out: Activity; method in brief: as §1
LOX IMVI = test: Anticancer activity against human LOXIMVI cells assessed as cell growth at 10^-5 M after 48 hrs by SRB assay; assay type: functional; conditions: read-out: Activity; method in brief: as §2
MDA-MB-435 = test: Anticancer activity against human MDA-MB-435 cells assessed as cell growth at 10^-5 M after 48 hrs by SRB assay; assay type: functional; conditions: MDA-MB-435, 48 h, read-out: Activity
SK-MEL-2 = test: Anticancer activity against human SK-MEL-2 cells assessed as cell growth at 10^-5 M after 48 hrs by SRB assay; assay type: functional; conditions: SK-MEL-2, 48 h, read-out: Activity
UACC-257 = test: Anticancer activity against human UACC257 cells assessed as cell growth at 10^-5 M after 48 hrs by SRB assay; assay type: functional; conditions: UACC-257, 48 h, read-out: Activity; method in brief: as §1
UACC-62 = test: Anticancer activity against human UACC62 cells assessed as cell growth at 10^-5 M after 48 hrs by SRB assay; assay type: functional; conditions: UACC-62, 48 h, read-out: Activity; method in brief: as §1
OVCAR-4 = test: Anticancer activity against human OVCAR4 cells assessed as cell growth at 10^-5 M after 48 hrs by SRB assay; assay type: functional; conditions: OVCAR-4, 48 h, read-out: Activity
OVCAR-5 = test: Anticancer activity against human OVCAR5 cells assessed as cell growth at 10^-5 M after 48 hrs by SRB assay; assay type: functional; conditions: OVCAR-5, 48 h, read-out: Activity
NCI/ADR-RES = test: Anticancer activity against human NCI/ADR-RES cells assessed as cell growth at 10^-5 M after 48 hrs by SRB assay; assay type: functional; conditions: read-out: Activity
A498 = test: Anticancer activity against human A498 cells assessed as cell growth at 10^-5 M after 48 hrs by SRB assay; assay type: functional; conditions: A498, 48 h, read-out: Activity; method in brief: as §2
CAKI-1 = test: Anticancer activity against human Caki1 cells assessed as cell growth at 10^-5 M after 48 hrs by SRB assay; assay type: functional; conditions: CAKI-1, 48 h, read-out: Activity; method in brief: as §2
RXF 393 = test: Anticancer activity against human RXF393 cells assessed as cell growth at 10^-5 M after 48 hrs by SRB assay; assay type: functional; conditions: RXF 393, 48 h, read-out: Activity
DU-145 = test: Anticancer activity against human DU145 cells assessed as cell growth at 10^-5 M after 48 hrs by SRB assay; assay type: functional; conditions: DU-145, 48 h, read-out: Activity; method in brief: as §2
BT-549 = test: Anticancer activity against human BT549 cells assessed as cell growth at 10^-5 M after 48 hrs by SRB assay; assay type: functional; conditions: BT-549, 48 h, read-out: Activity; method in brief: as §2
RPMI-8226 = test: Anticancer activity against human RPMI8226 cells after 48 hrs by SRB assay; assay type: functional; conditions: RPMI-8226, 48 h
NCI-H522 = test: Anticancer activity against human NCI-H522 cells after 48 hrs by SRB assay; assay type: functional; conditions: NCI-H522, 48 h; for CC50: read-out: LC50 (the source's name)

Row | SMILES | IC50 [1] [µM] | growth at 10 µM (HL-60(TB)) [%] | growth at 10 µM (SR) [%] | growth at 10 µM (A549) [%] | growth at 10 µM (EKVX) [%] | growth at 10 µM (HOP-62) [%] | growth at 10 µM (COLO 205) [%] | growth at 10 µM (HCC 2998) [%] | growth at 10 µM (HT-29) [%] | growth at 10 µM (SW-620) [%] | growth at 10 µM (SF-268) [%] | growth at 10 µM (SF-539) [%] | growth at 10 µM (SNB-19) [%] | growth at 10 µM (SNB-75) [%] | growth at 10 µM (LOX IMVI) [%] | growth at 10 µM (MDA-MB-435) [%] | growth at 10 µM (SK-MEL-2) [%] | growth at 10 µM (UACC-257) [%] | growth at 10 µM (UACC-62) [%] | growth at 10 µM (OVCAR-4) [%] | other results
1 | O=C(NCCNc1nccc(-c2c(-c3cccc(O)c3)nc3sccn23)n1)c1ccccc1O | 3.2 | 59.8 | 63.2 | 43.3 | 66.8 | 114 | 66.5 | 81 | 49.2 | 77.9 | 62.5 | 61.9 | 90.2 | 40.6 | 33.5 | 14.3 | 13.9 | 14.8 | 0.53 | 96.2 | growth at 10 µM (OVCAR-5): 88.7%; growth at 10 µM (NCI/ADR-RES): 73.6%; growth at 10 µM (A498): 104%; growth at 10 µM (CAKI-1): 24.3%; growth at 10 µM (RXF 393): 50.9%; growth at 10 µM (DU-145): 67.2%; growth at 10 µM (BT-549): 45.7%; GI50 (RPMI-8226): 3.55 µM; LC50 (RPMI-8226): > 100 µM; TGI (RPMI-8226): > 100 µM; GI50 (NCI-H522): 4.83 µM; TGI (NCI-H522): 20.4 µM; CC50 (NCI-H522): 57 µM
2 | O=C(NCCNc1nccc(-c2c(-c3cccc(O)c3)nc3sccn23)n1)Nc1cccc(C(F)(F)F)c1 | 4.2 | 36.4 | 59.2 | 39.3 | 91.2 | 83.5 | 53.2 | 23 | 38.9 | 30.3 | 26.2 | 98.5 | 89.5 | 66.2 | 64.5 | -3.01 | 54.4 | 25.3 | 29.4 | 110 | growth at 10 µM (OVCAR-5): 117%; growth at 10 µM (NCI/ADR-RES): 108%; growth at 10 µM (A498): 111%; growth at 10 µM (CAKI-1): 90.3%; growth at 10 µM (RXF 393): 26.2%; growth at 10 µM (DU-145): 89%; growth at 10 µM (BT-549): 41.1%; GI50 (RPMI-8226): 2.52 µM; LC50 (RPMI-8226): > 100 µM; TGI (RPMI-8226): 5.46 µM; GI50 (NCI-H522): 2.11 µM; TGI (NCI-H522): 5 µM; CC50 (NCI-H522): 20.9 µM
3 | COc1cccc(-c2nc3sccn3c2-c2ccnc(NCCNC(=O)Nc3cccc(C(F)(F)F)c3)n2)c1 | 5.3 | 62.8 | 38.5 | 44.4 | 61.5 | 98.9 | 57.6 | 40.8 | 44.1 | 88.9 | 62.3 | 77.9 | 74.8 | 71.8 | 44.3 | 21.5 | 61.9 | 69.5 | 50.5 | 91.1 | growth at 10 µM (OVCAR-5): 103%; growth at 10 µM (NCI/ADR-RES): 27.2%; growth at 10 µM (A498): 61.6%; growth at 10 µM (CAKI-1): 40%; growth at 10 µM (RXF 393): 6.3%; growth at 10 µM (DU-145): 79.8%; growth at 10 µM (BT-549): 71.9%; GI50 (RPMI-8226): 1.92 µM; LC50 (RPMI-8226): > 100 µM; TGI (RPMI-8226): 5.11 µM; GI50 (NCI-H522): 2.67 µM; TGI (NCI-H522): 8.51 µM; CC50 (NCI-H522): 86.5 µM
4 | O=C(NCCNc1nccc(-c2c(-c3cccc(O)c3)nc3sccn23)n1)c1ccccc1 | 0.5 | 93.3 | 68 | 56.3 | 94.2 | 119 | 48.5 | 97.8 | 65.4 | 78.2 | 80.7 | 73.2 | 91.1 | 54.4 | 23.2 | 24 | 45.5 | 11.3 | 0.9 | 98 | growth at 10 µM (OVCAR-5): 90.6%; growth at 10 µM (NCI/ADR-RES): 99.7%; growth at 10 µM (A498): 48%; growth at 10 µM (CAKI-1): 87.9%; growth at 10 µM (RXF 393): 62.6%; growth at 10 µM (DU-145): 90.5%; growth at 10 µM (BT-549): 61.4%; GI50 (RPMI-8226): 6.97 µM; TGI (RPMI-8226): 25.3 µM; GI50 (NCI-H522): 5.76 µM; TGI (NCI-H522): 25.5 µM; CC50 (NCI-H522): 93.9 µM
